In publication PMC6205205 (Medicinal chemistry (Shariqah (United Arab Emirates)), 2018):
“Also recorded” adds a separate entry of the source.

Columns and labels:
[1] = biological target: T1, IDH1(R132H) (Homo sapiens, UniProt O75874, R132H); experiment: IDH1; format: biochemical; conditions: for Inhibitory activity against IDH1(R132H), in words: compound screening at 50 μM
[2] = biological target: WT IDH1 (Homo sapiens, UniProt O75874); experiment: Enzyme inhibition of wild-type IDH1; format: biochemical
[3] = biological target: R132C IDH1 (Homo sapiens, UniProt O75874, R132C); experiment: Enzyme inhibition of R132C mutant IDH1; format: biochemical
[4] = tested on: BXD-3752 glioma cells without IDH1 mutation; experiment: Inhibition of proliferation of glioma stem-like cells; format: cell-based, human; conditions: 5 μM, 14 days treatment, no IDH1 mutation
Method in brief: (§1)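 Patient-derived glioma cells grown as neurospheres in serum-free medium at 37 °C, 5% CO₂, 100% humidity. Cells seeded at 2000/well and exposed to increasing concentrations of test compound for 14 days. Viability read by Cell Counting Kit-8 following the kit protocol.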

[5] = tested on: BT142 glioma cells with R132H IDH1 mutation; experiment: as above; format: cell-based, human; conditions: 5 μM, 14 days treatment
Method in brief: as §1

[6] = biological target: T1, IDH1(R132H); experiment: Steady-state kinetic study, mode of inhibition; format: biochemical
Method in brief: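 IDH1(R132H) was expressed in E. coli and purified. Initial velocities were taken as the linear rate of NADPH consumption, followed by UV absorbance at 340 nm. Test compound, α-KG and NADPH levels were each varied. Data were fitted to competitive, noncompetitive and uncompetitive models, and the best model was chosen by highest R² and lowest AICc.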

Chain of WT IDH1 (O75874 whole entry): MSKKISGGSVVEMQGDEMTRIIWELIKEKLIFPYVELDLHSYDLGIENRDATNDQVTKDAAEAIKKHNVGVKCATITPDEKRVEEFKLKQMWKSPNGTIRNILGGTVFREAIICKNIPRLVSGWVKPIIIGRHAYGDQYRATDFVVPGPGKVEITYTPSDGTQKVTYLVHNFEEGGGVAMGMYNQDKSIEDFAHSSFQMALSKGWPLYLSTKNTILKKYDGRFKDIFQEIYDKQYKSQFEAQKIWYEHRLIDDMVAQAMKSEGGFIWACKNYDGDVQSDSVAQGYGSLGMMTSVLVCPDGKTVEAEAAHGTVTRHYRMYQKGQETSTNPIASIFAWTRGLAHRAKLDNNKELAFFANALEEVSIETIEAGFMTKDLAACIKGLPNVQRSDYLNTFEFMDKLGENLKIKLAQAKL
Chain of R132C IDH1 (O75874 whole entry R132C): as the sequence (O75874 whole entry) above, with R132C counted along it
T1 sequence (O75874 whole entry R132H): as the sequence (O75874 whole entry) above, with R132H counted along it

O=S(=O)(Nc1cc(Oc2ccccc2)c(O)c2ccccc12)c1ccc(Br)cc1 [Compound 1, 4-bromo-N-(4-hydroxy-3-phenoxynaphthalen-1-yl)benzenesulfonamide]
Ki [1]: 8.2 µM

O=S(=O)(Nc1cc(Br)c(O)c2ccccc12)c1ccc(Br)cc1 [Compound 2, 4-bromo-N-(3-bromo-4-hydroxynaphthalen-1-yl)benzenesulfonamide]
Ki [2]: > 50 µM
Ki [3]: > 50 µM
Ki [1]: 4.1 µM
Fold increased inhibitory activity relative to compound 1 ([1]; IDH1(R132H), vs compound 1): ~ 2 fold

Cc1ccc(-c2cc(NS(=O)(=O)c3ccc(C)cc3)c3ccccc3c2O)cc1 [Compound 3, N-(4-hydroxy-3-(p-tolyl)naphthalen-1-yl)-4-methylbenzenesulfonamide]
Inhibitory activity against IDH1(R132H), in words [1]: inactive
Activity against proliferation of BXD-3752 glioma cells [4]: did not exhibit activity
Activity against proliferation of BT142 glioma cells [5]: did not exhibit activity

O=S(=O)(Nc1cc(-c2ccc3ccccc3c2)c(O)c2ccccc12)c1ccc(Br)cc1 [Compound 4, 4-bromo-N-(1-hydroxy-[2,2’-binaphthalen]-4-yl)benzenesulfonamide]
Inhibitory activity against IDH1(R132H), in words [1]: inactive

O=C(O)CCc1cc(NS(=O)(=O)c2ccc(Br)cc2)c2ccccc2c1O [Compound 5, 3-(4-((4-bromophenyl)sulfonamido)-1-hydroxynaphthalen-2-yl)propanoic acid]
Ki [1]: 17.5 µM

O=P(O)(O)CCc1cc(NS(=O)(=O)c2ccc(Br)cc2)c2ccccc2c1O [Compound 6, (2-(4-((4-bromophenyl)sulfonamido)-1-hydroxynaphthalen-2-yl)ethyl)phosphonic acid]
Ki [1]: 2.4 µM

COc1ccc(S(=O)(=O)Nc2cc(CCC(=O)O)c(O)c3ccccc23)cc1 [Compound 7, 3-(1-hydroxy-4-((4-methoxyphenyl)sulfonamido)naphthalen-2-yl)propanoic acid]
Ki [1]: 10.2 µM

O=S(=O)(Nc1cc(Br)c(O)c2ccccc12)c1ccc(F)cc1 [Compound 8, N-(3-bromo-4-hydroxynaphthalen-1-yl)-4-fluorobenzenesulfonamide]
Ki [1]: ~25 µM

Cc1ccc(S(=O)(=O)Nc2cc(Br)c(O)c3ccccc23)cc1 [Compound 9, N-(3-bromo-4-hydroxynaphthalen-1-yl)-4-methylbenzenesulfonamide]
Ki [2]: > 50 µM
Ki [3]: > 50 µM
Ki [1]: 1.2 µM
Fold more active than compound 2 ([1]; IDH1(R132H), vs compound 2): ~ 4 ×
Activity against proliferation of BXD-3752 glioma cells [4]: did not show activity; also recorded: did not significantly affect growth
Activity against proliferation of BT142 glioma cells [5]: strongly inhibited the growth; also recorded: strong activity
Mode of inhibition against the cofactor NADPH ([6]; variable NADPH, Michaelis-Menten plot): noncompetitive mode of action; also recorded: non-competitive inhibitor
Mode of inhibition against the substrate α-KG ([6]; variable α-KG, Lineweaver-Burk plot): competitive inhibitor

O=S(=O)(Nc1cc(Br)c(O)c2ccccc12)c1ccc(-c2ccccc2)cc1 [Compound 10, N-(3-bromo-4-hydroxynaphthalen-1-yl)-[1,1’-biphenyl]-4-sulfonamide]
Ki [2]: > 50 µM
Ki [3]: 36 µM
Ki [1]: 0.6 µM
Activity against proliferation of BXD-3752 glioma cells [4]: did not show activity; also recorded: did not significantly affect growth
Activity against proliferation of BT142 glioma cells [5]: strongly inhibited the growth; also recorded: strong activity

O=S(=O)(Nc1cc(Br)c(O)c2ccccc12)c1ccc2ccccc2c1 [Compound 11, N-(3-bromo-4-hydroxynaphthalen-1-yl)naphthalene-2-sulfonamide]
Ki [2]: > 50 µM
Ki [3]: > 50 µM
Ki [1]: 0.8 µM

Cc1ccc(S(=O)(=O)Nc2ccc(O)c3ccccc23)cc1 [Compound 12, N-(4-hydroxynaphthalen-1-yl)-4-methylbenzenesulfonamide]
Ki [1]: 6.8 µM
Fold less active than compound 9 ([1]; IDH1(R132H), vs compound 9): ~ 6 fold

O=S(=O)(Nc1ccc(O)c2ccccc12)c1ccccc1 [Compound 13, N-(4-hydroxynaphthalen-1-yl)benzenesulfonamide]
Ki [1]: 11.1 µM

O=S(=O)(Nc1ccc(O)c(Oc2ccccc2)c1)c1ccc(Br)cc1 [Compound 14, 4-bromo-N-(4-hydroxy-3-phenoxyphenyl)benzenesulfonamide]
Inhibitory activity against IDH1(R132H), in words [1]: Devoid of activity

O=S(=O)(Nc1ccc(O)cc1)c1ccc(Br)cc1 [Compound 17, 4-bromo-N-(4-hydroxyphenyl)benzenesulfonamide]
Ki [1]: 7.3 µM

O=S(=O)(Nc1cccc(Br)c1)c1ccc(Br)cc1 [Compound 18, 4-bromo-N-(3-bromophenyl)benzenesulfonamide]
Ki [1]: 9 µM

O=S(=O)(Nc1ccccc1)c1ccc(Br)cc1 [Compound 19, 4-bromo-N-phenylbenzenesulfonamide]
Inhibitory activity against IDH1(R132H), in words [1]: inactive

O=S(=O)(Nc1ccc(F)c(Cl)c1)c1ccc(Br)cc1 [Compound 20, 4-bromo-N-(3-chloro-4-fluorophenyl)benzenesulfonamide]
Ki [1]: 16.1 µM
